Data published in article PMC5710144 (Genes & Development, 2017).

What was measured:
[1] = system: CUL4A / DDB1 association with BRWD2/PHIP; assay type: cell-based; settings: MLN4924 1 µM
Outline: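 In HEK293 TRex cells expressing Flag-BRWD2/PHIP, MLN4924 (1 µM) was added 5 h before harvest. Flag purifications were made from MNase-digested chromatin. Inputs and immunoprecipitates were probed by immunoblot with antibodies to CUL4A, DDB1 and Flag-M2.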

[2] = system: BRWD2/PHIP CRL4 interaction; test: MS of Flag-BRWD2/PHIP purifications after inhibitor treatment; assay type: cell-based; settings: MLN4924 1 µM, 5 h
Outline: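 Flag-BRWD2/PHIP was purified from MNase-digested chromatin of HEK293 TRex cells expressing Flag-BRWD2/PHIP, with parental HEK293 TRex cells as the control. MLN4924 (1 µM) was added 5 h before harvest where indicated. Immunoprecipitated complexes were prepared for MS and analysed by MS.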

BRWD2/PHIP association with Nedd8-binding protein UBXD7 (UBXN7) [2]: disrupts BRWD2/PHIP association | interaction with chromatin remodelers and histone-binding proteins (CHD4, PHF6, FACT) [2]: not altered
SMILES: NS(=O)(=O)OC[C@@H]1C[C@@H](n2ccc3c(N[C@H]4CCc5ccccc54)ncnc32)C[C@@H]1O [MLN4924]
BRWD2/PHIP association with CUL4A and DDB1 ([1]; 5 h): still occurs | CUL4A level / CUL4A interaction with BRWD2/PHIP ([1]; 5 h): slightly reduced | Nedd8 attachment to CUL4 ([1]; added 5 h prior to harvesting, HEK293): blocks Nedd8 attachment to CUL4 | BRWD2/PHIP association with CSN complex [2]: disrupts BRWD2/PHIP association
